{"source": "ChEMBL document CHEMBL1157420", "about": "“2-phenyl-4-piperazinylbenzimidazoles: orally active inhibitors of the gonadotropin releasing hormone (GnRH) receptor” (Bioorg Med Chem, 2008)", "key": {"[1]": {"test": "Volume of distribution at steady state in rat at 1.0 mg/kg, iv", "assay_type": "ADME, organism-based", "parameters": "dose 1 mg/kg, route intravenous", "settings": "in vivo, read-out: Vdss"}, "[2]": {"target": "T1, Gonadotropin-releasing hormone receptor (Rattus norvegicus, UniProt P30969)", "T1 sequence (P30969 whole entry)": "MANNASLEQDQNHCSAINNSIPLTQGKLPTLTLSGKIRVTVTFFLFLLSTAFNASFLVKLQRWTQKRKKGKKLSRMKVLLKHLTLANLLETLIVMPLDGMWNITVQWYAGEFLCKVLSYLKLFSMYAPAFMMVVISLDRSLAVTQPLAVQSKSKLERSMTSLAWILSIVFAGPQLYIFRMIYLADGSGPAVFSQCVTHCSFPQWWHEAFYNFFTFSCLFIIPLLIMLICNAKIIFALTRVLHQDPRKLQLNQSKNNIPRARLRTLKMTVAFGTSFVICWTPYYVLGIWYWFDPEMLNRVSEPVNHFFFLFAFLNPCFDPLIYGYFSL", "test": "Displacement of [125I]-(D-Trp6)LHRH from rat recombinant GnRH receptor", "how_it_was_run": "(§1)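 Membranes from recombinant cells expressing human or rat GnRH receptor, made in 25 mM Tris-Cl pH 7.4 with 0.1% sodium azide and 0.1% BSA. 50 μg protein incubated with about 50,000 cpm 125I-(D-Trp6)-LHRH for 2 h at 4 °C, with increasing unlabeled competitor. Filtered on BSA-presoaked glass-fiber filters, washed twice, counted by gamma counter. Percent inhibition and IC50 derived.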"}, "[3]": {"target": "T2, Gonadotropin-releasing hormone receptor (Homo sapiens, UniProt P30968)", "T2 sequence (P30968 whole entry)": "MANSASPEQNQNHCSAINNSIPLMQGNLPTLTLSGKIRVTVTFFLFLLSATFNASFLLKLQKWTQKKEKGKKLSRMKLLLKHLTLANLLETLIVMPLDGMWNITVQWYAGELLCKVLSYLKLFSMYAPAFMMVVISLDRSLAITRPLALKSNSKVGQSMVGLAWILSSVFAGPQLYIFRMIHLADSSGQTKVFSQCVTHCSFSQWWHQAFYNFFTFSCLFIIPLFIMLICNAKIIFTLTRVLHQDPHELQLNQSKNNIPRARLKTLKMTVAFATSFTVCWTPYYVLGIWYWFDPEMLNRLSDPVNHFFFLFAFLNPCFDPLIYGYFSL", "test": "Displacement of [125I]-(D-Trp6)LHRH from human recombinant GnRH receptor", "how_it_was_run": "as §1"}, "[4]": {"test": "AUC (0 to infinity) in rat at 20 mg/kg, po", "assay_type": "ADME, organism-based", "parameters": "time infinity, dose 20 mg/kg, route oral", "settings": "plasma"}, "[5]": {"test": "Cmax in rat at 20 mg/kg, po", "assay_type": "ADME, organism-based", "parameters": "dose 20 mg/kg, route oral", "settings": "in vivo"}, "[6]": {"target": "5-hydroxytryptamine receptor 2A (Homo sapiens, UniProt P28223)", "sequence (P28223 whole entry)": "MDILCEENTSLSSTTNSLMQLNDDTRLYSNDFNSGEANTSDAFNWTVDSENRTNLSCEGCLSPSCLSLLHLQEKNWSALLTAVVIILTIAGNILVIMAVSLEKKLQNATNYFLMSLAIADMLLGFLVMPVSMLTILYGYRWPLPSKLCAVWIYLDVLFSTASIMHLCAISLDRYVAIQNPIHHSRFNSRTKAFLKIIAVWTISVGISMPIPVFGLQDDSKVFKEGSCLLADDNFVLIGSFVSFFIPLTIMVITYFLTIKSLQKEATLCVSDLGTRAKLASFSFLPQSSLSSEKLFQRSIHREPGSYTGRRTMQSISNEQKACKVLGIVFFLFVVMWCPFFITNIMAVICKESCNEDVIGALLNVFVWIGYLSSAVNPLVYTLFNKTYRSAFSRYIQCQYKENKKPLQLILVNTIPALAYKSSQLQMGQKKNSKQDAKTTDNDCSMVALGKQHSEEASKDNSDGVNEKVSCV", "test": "Binding affinity to 5HT2A receptor"}, "[7]": {"test": "AUC (0 to infinity) in rat at 1.0 mg/kg, iv", "assay_type": "ADME, organism-based", "parameters": "time infinity, dose 1 mg/kg, route intravenous", "settings": "plasma"}, "[8]": {"target": "T2, Gonadotropin-releasing hormone receptor", "test": "Antagonist activity at human recombinant GnRH receptor assessed as reduction in (D-Trp6)LHRH-induced myo-(1,2)-[3H]inositol production", "assay_type": "functional", "how_it_was_run": "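Recombinant cells expressing human GnRH receptor, pre-labeled with myo-(1,2)-3H-inositol, incubated 1 h in medium with lithium chloride and D-Trp6-LHRH, with or without antagonist. Cells then lysed and labeled inositol phosphates separated from inositol by […] and counted. Run in triplicate, repeated in three independent experiments; IC50 derived.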"}, "Rattus norvegicus": {"tested_on": "Rattus norvegicus", "test": "Activity in orchidectomized castrated Sprague-Dawley rat assessed as reduction in LH level at 30 mg/kg, po after 24 hrs", "assay_type": "functional, organism-based", "parameters": "dose 30 mg/kg", "settings": "in the assay text read “after 1 to 6 hrs” for “after 24 hrs”", "how_it_was_run": "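Male Sprague–Dawley rats ten days post-castration, jugular-catheterized; basal blood drawn, then vehicle (2% Tween 80/0.04 N HCl) or antagonist given orally. Blood sampled at regular intervals, plasma LH measured by ELISA. Figure legend gives PEG 400 as vehicle, nine animals per group, t = 0 levels set to 100.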"}, "[9]": {"test": "Tmax in rat at 20 mg/kg, po", "assay_type": "ADME, organism-based", "parameters": "dose 20 mg/kg, route oral", "settings": "in vivo"}, "[10]": {"test": "Bioavailability in rat at 20 mg/kg, po", "assay_type": "ADME, organism-based", "settings": "in vivo"}, "[11]": {"test": "Plasma clearance in rat at 1.0 mg/kg, iv", "assay_type": "ADME, organism-based", "parameters": "dose 1 mg/kg, route intravenous"}, "[12]": {"target": "T1, Gonadotropin-releasing hormone receptor", "test": "Antagonist activity at […] GnRH receptor in CO2 asphyxiated rat primary pituitary cells assessed as reduction in (D-Trp6)LHRH-induced LH release", "assay_type": "functional, cell-based, Pituitary gland cell", "how_it_was_run": "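Anterior pituitaries from adult rats were minced, dissociated and plated at 30,000 cells/well in DMEM with 25 mM Hepes and 10% FBS, then cultured 72 h at 37 °C, 5% CO2. After washing, cells were treated 3 h in 0.1% BSA medium with an antagonist dose response plus an ED50 concentration of D-Trp6-LHRH. LH in medium measured by RIA; cell toxicity checked by CellTiter-Glo.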"}, "[13]": {"test": "Half life in rat plasma at 20 mg/kg, po", "assay_type": "ADME, organism-based", "parameters": "dose 20 mg/kg, route oral"}, "[14]": {"test": "Half life in rat plasma at 1.0 mg/kg, iv", "assay_type": "ADME, organism-based", "parameters": "dose 1 mg/kg, route intravenous"}}, "note": "Active and inactive are the calls of the source. The calls are words filed in the database; no cut-off is given here.", "data": [{"smiles": "CCn1cc(CN2CCN(c3cccc4[nH]c(-c5ccc(C(C)(C)C)cc5)nc34)CC2)c(=O)[nH]c1=O", "values": [{"measurement": "Vd", "setting": "[1]", "result": 4.8, "unit": "L/kg"}, {"measurement": "IC50", "setting": "[2]", "result": 32, "unit": "nM"}, {"measurement": "IC50", "setting": "[3]", "result": 11, "unit": "nM"}, {"measurement": "AUC(0-inf)", "setting": "[4]", "result": 2720, "unit": "ng·h/mL"}, {"measurement": "Cmax", "setting": "[5]", "result": 480, "unit": "ng/mL"}, {"measurement": "Ki", "setting": "[6]", "result": 230, "unit": "nM"}, {"measurement": "AUC(0-inf)", "setting": "[7]", "result": 190, "unit": "ng·h/mL"}, {"measurement": "IC50", "setting": "[8]", "result": 4, "unit": "nM"}, {"measurement": "Activity", "setting": "Rattus norvegicus", "result": "Active"}, {"measurement": "Tmax", "setting": "[9]", "result": 0.67, "unit": "h"}, {"measurement": "bioavailability", "setting": "[10]", "result": 74, "unit": "%"}, {"measurement": "clearance", "setting": "[11]", "result": 95, "unit": "mL/min/kg"}, {"measurement": "IC50", "setting": "[12]", "result": 59, "unit": "nM"}, {"measurement": "half-life", "setting": "[13]", "result": 3.1, "unit": "h"}, {"measurement": "half-life", "setting": "[14]", "result": 1.1, "unit": "h"}]}]}
